Where a name gives a salt, the structure may show the parent alone.
Tests used:
astrocytes = settings: in vitro pre-treatment, 25 μM, stimulation with IL1β; ref Galloway et al., 2017; cited from earlier work
[1] = system: C3 secretion from inflammation-induced astrocytes; assay: C3 secretion; format: cell-based, human
Procedure, shortened: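 Primary human cortical astrocytes on PLL-coated plates; after 24 h, medium replaced with 50% v/v supernatant from resting or LPS (100 ng/ml) plus CD3/CD28 bead-stimulated PBMC, with test compound or matched DMSO. Screen run twice at single concentrations; titrations at 0–1000 nM (n = 3), IC50 from best-fit curves. Supernatant C3 by ELISA at 24 h, reported as % of stimulated DMSO after unstimulated subtraction.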

[2] = doses over 400 mg/day; ref Utili et al., 1977; cited from earlier work
[3] = system: secretome of inflammation-induced astrocytes; format: cell-based, human; settings: SOMAscan, n = 1; for secretion of "toxic astrocyte signature" biomarkers: normalized toxic vs resting astrocytes index
[4] = system: human induced pluripotent stem cells (iPSCs)-differentiated astrocytes; settings: pretreatment, in the presence of inflammatory stimuli; ref Colombo et al., 2020; cited from earlier work
[5] = inflammation-induced astrocytes

Question: Which “secretion of proinflammatory cytokines and oxidative stress” value (astrocytes) does the source give for `COC(=O)/C=C/C(=O)OC` [DMF, dimethyl fumarate] here?
Answer: reduced

Question: What about the “C3 secretion by astrocytes” value ([1]; library screen at 100 nM) of the same compound?
Answer: not at 100 nM

Question: What about the “C3 secretion by astrocytes” value ([1]; library screen at 10 μM) of the same compound?
Answer: inhibited

Question: With `O=C1CN(/N=C/c2ccc(-c3ccc([N+](=O)[O-])cc3)o2)C(O)=N1` [Dantrolene] as the compound, how does the hepatotoxicity [2] read?
Answer: serious hepatotoxicity

Question: What about the “inhibition of secretion of C3” value ([1]; drug library screen) of the same compound?
Answer: 77.7%

Question: Which results are given for `CC(C)c1cc(-c2n[nH]c(=O)n2-c2ccc3c(ccn3C)c2)c(O)cc1O` [Ganetespib]?
Answer: secretion of proteins from astrocytes not activated by inflammatory stimuli [3]: inhibited; secretion of "toxic astrocyte signature" biomarkers [3]: strongly reduced secretion of all biomarkers

Question: For `CO[C@H]1C[C@@H]2CC[C@@H](C)[C@@](O)(O2)C(=O)C(=O)N2CCCC[C@H]2C(=O)O[C@H]([C@H](C)C[C@@H]2CC[C@@H](O)[C@H](OC)C2)CC(=O)[C@H](C)/C=C(\C)[C@@H](O)[C@@H](OC)C(=O)[C@H](C)C[C@H](C)/C=C/C=C/C=C/1C` [Rapamycin], which “secretion of "toxic astrocyte signature" biomarkers” value [3] is on record?
Answer: did not have potent effect on secretion of most

Question: And the “secretion of CCL20, TNFAIP6 and CFB” value [3, 5]?
Answer: elevated

Question: And the “secretion of CCL20 and CCL8” value [3, 5]?
Answer: increased

Question: What about the “secretion of SERPINA3” value [3, 5] of the same compound?
Answer: failed to inhibit

Question: Which “secretion of proinflammatory cytokines” value [4] does the source give for `CCCCCCCCc1ccc(CCC(N)(CO)CO)cc1` [fingolimod] here?
Answer: reduced

Question: For `CCc1cc(/C(C)=N/OCc2ccc(C3CCCCC3)c(C(F)(F)F)c2)ccc1CN1CC(C(=O)O)C1` [siponimod], which “secretion of proinflammatory cytokines” value [4] is on record?
Answer: reduced

From paper PMC8926038 (Multiple sclerosis and related disorders, 2022)
